Compound activity from PubChem BioAssay.
LANA-nucl inh – LANA-nucleosome interaction inhibition; FITC-LANA1-23 / chicken nucleosome fluorescence polarization; active compounds read low; z-score (test concentration not listed); hit rate 0.3% among 51,000; AID 720717;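 active = both repeat wells score below -2 in polarization z-score versus plate sample wells, excluding overly bright wells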
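Test system: purified chicken nucleosomes with FITC-labelled LANA N-terminal peptide (1-23); Input: 240 nM purified chicken nucleosomes (480 nM peptide binding sites), final; Medium: TEN-BT buffer, pH 7.5; Timing: 10–45 min, room temperature; Technique: fluorescence polarization, 480 nm excitation, 535 nm parallel and perpendicular emission; Replication: duplicates.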
BasE inh – inhibitors of Acinetobacter baumannii siderophore enzyme BasE. purified BasE, fluorescence polarization binding displacement. inhibition, % (no concentration beside the values). hit rate 0.1% among 84,000. AID 485350; in the data active = inhibition above about 25%, passing the limit was not always enough;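 note: 0% = negative plate control signal and 100% = positive plate control signal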
Starred values were filed as active, the others as inactive; . = not tested or not shown. The full list was thinned out, with hits kept by preference.

SMILES	LANA-nucl inh	BasE inh
Cc1ccc(NC(=O)c2cc3c(=O)n(Cc4ccco4)ccc3nc2C)cc1	-0.429	-2.5
Cc1cc(C)nc(Nc2n[nH]c(COc3ccc4ccccc4c3)n2)n1	0.259	-1.0
CC1(C)CC(=O)c2cc(C#N)c(SCc3ccccc3)nc2C1	.	-3.7
S=c1[nH]ncc2ccccc12	.	0.8
CCn1c(O)c(C=Nc2ccccc2)oc1=S	.	1.9
Cc1cccn2c(=O)c(/C=C(\C#N)C(=O)NCCc3ccccc3)c(NCCOCCO)nc12	1.58	-5.4
CC(CO)(CO)N=Cc1c(O)[nH]c(=O)[nH]c1=O	0.418	1.9
N#CC(C#N)=C(N)/C(C#N)=C\c1ccc(-c2ccccc2)o1	-0.109	0.9
C/C(Cn1nnc2ccccc21)=N/OC(=O)c1c(F)cccc1F	0.504	52.7*
Nc1ccc(N2CCOCC2)c(N)c1	2.52	36.8*
CS(=O)c1scc(-c2ccc(Cl)cc2)c1C#N (configuration not stated)	0.889	28.8*
O=C(O)COc1c(I)cc(Cl)c2cccnc12	.	-0.4
CNC(=O)NC(=O)CSc1nnc(Nc2ccccc2C)s1	.	-1.0
CC1(C)NC(=O)C(C#N)=C(SCc2ccccc2)S1	-1.16	37.8*
O=C(CSc1ncccn1)N1CCc2ccccc2C1	0.45	1.2
O=C(O)c1ccccc1-c1ccccc1C(=O)O	1.32	-1.7
CC1CCCC(NC(=O)Cn2c3ccccc3c3cn[nH]c(=O)c32)C1C (configuration not stated)	-1.01	0.9
CN(C)c1ccc2c3c(cccc13)C(=O)N(c1nc3ccccc3n1C)C2=O	-0.971	0.3
CCCCC/C=C\C/C=C\C/C=C\C/C=C\CCCC(=O)OC(CO)CO	-2.11*	-1.4
CC(Cn1nnc2ccccc21)C(=O)O (configuration not stated)	.	4.2
CC(C)n1ncc2c(C(=O)OCc3ccc(C#N)cc3)cc(-c3ccccc3)nc21	.	-1.6
Cc1c(CSC(=N)N)c(C)c(CSC(=N)N)c(C)c1CSC(=N)N	-2.87*	-2.6
c1ccc(-c2nnc(OCC3CCCO3)c3ccccc23)cc1 (configuration not stated)	.	27.5*
O=C(O)c1ccccc1C1=Nc2ccc(O)cc2Oc2cc(O)ccc21	-6.08*	38.2
Cc1ccc(/C=N/c2sccc2C#N)cc1	-6.48*	.
SMILES	LANA-nucl inh	BasE inh
CCOC(=O)N1CCN(S(=O)(=O)N2CCCC(C(=O)NCCC(C)C)C2)CC1 (configuration not stated)	-0.252	1.0
Cc1cc(/C=C2\SC(N)=NC2=O)c(C)n1C1CC1	.	0.4
Cc1ccc(CN(C)CC(=O)NC(C)C23CC4CC(CC(C4)C2)C3)o1 (configuration not stated)	.	0.5
O=C1CSCC(=O)N1c1ccc(Cl)cc1	-0.767	1.5
CC1(c2ccc(Cl)cc2)NC(=O)CS1 (configuration not stated)	-2.4*	0.8
COc1cccc(C(=O)Nc2nc3cc4c(cc3s2)OCO4)c1	-1.04	0.7
Cc1cc(N2CCCC2)ccc1/C=C/C1=CCN(C)CC1	-4.13*	-7.8
CC(=O)Nc1ccc2oc(C)nc2c1	1.06	36.6*
COc1ccc(C(=O)c2ccccc2)c(O)c1	-0.266	0.4
CCCNC(=O)CCC1CCCCC1	.	0.6
Cc1ccc(C)n1-c1ccsc1C(=O)CC#N	-0.221	.
Cc1ccn2c(NS(=O)(=O)c3ccc4c(c3)OCCO4)c(-c3cccs3)nc2c1	.	-0.3
CC(CCc1ccccc1)NC(=O)C(C)N1CCNC(=O)C1 (configuration not stated)	.	0.4
O=C(/C=C/c1ccccc1)Nc1cccnc1	.	36.0*
COc1ccc(C(=O)C2CCN(CC(=O)NCc3ccc(F)cc3)CC2)cc1	-0.368	0.5
C=CCn1cc(C=C2C(=O)OC(c3ccccc3)OC2=O)c2ccccc21 (configuration not stated)	.	3.0
CCC(C)NC(=O)Cn1ncc2c1-c1ccccc1OC2 (configuration not stated)	-1.7	-1.5
Cc1ccc2o/c(=N\O)c(C(N)=O)cc2c1	-0.0975	2.2
CC1CCCN(c2nc3nonc3nc2Nc2cccc(Cl)c2)C1 (configuration not stated)	-0.825	0.8
CCOC(=O)c1cc(-c2ccc(/C=C(\C#N)C(N)=C(C#N)C#N)o2)ccc1Cl	-4.52*	6.5
COC(=O)c1cc2sccc2n1Cc1nc(-c2ccccc2F)oc1C	0.669	-0.7
Cc1cc(C)nc(Nc2n[nH]c(-c3cccnc3)n2)n1	-0.464	26.5*
S=C=Nc1ccc(Oc2ccccc2)cc1	.	-5.5
Cc1ccc(OCC(=O)NC2CCC(C)CC2)cc1C (configuration not stated)	.	1.1
NC(=O)c1ccsc1NC(=O)COC(=O)c1ccccc1	.	39.7*
